ChEMBL document CHEMBL1949638, “4'-bromo-5,6,7-trimethoxyflavone represses lipopolysaccharide-induced iNOS and COX-2 expressions by suppressing the NF-κB signaling pathway in RAW 264.7 macrophages” (Bioorg Med Chem Lett, 2012)
Values belong to the compound of their own block, whether it stands above or below them. The source made the active and inactive calls. The rule behind the calls is not given here.

Key:
[1] = system: RAW264.7; test: Inhibition of NF-kappaB in mouse RAW264.7 cells assessed as reduction of LPS-induced IL1beta release at 6.25 to 25 uM pretreated for 1 hr before LPS challenge and measured after 24 hrs post LPS challenge by EIA; format: cell-based
Outline: (§1)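 Compound at 6.25, 12.5 or 25 μM given 1 h ahead of LPS 1 μg/ml, then 24 h incubation. TNF-α, IL-6 and IL-1β in culture medium quantified by EIA kits. Means ± SDs of three independent experiments.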

[2] = system: RAW264.7; test: Antiinflammatory activity against mouse RAW264.7 cells assessed as inhibition of LPS-induced PGE2 production by EIA; format: functional, cell-based
[3] = system: RAW264.7; test: Inhibition of NF-kappaB in mouse RAW264.7 cells assessed as inhibition of LPS-induced iNOS expression preincubated 1 hr before LPS challenge measured after 24 hrs by Western blot analysis; format: cell-based
Outline: (§2)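 1 h pretreatment at 6.25, 12.5 or 25 μM, then LPS 1 μg/ml for 24 h. Controls had neither LPS nor compound. 30 μg total protein run on SDS–PAGE, blotted to nitrocellulose, probed with iNOS- and COX-2-specific antibodies. Blots representative of three experiments.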

[4] = system: RAW264.7; test: Inhibition of NF-kappaB in mouse RAW264.7 cells assessed as reduction of LPS-induced IL1beta mRNA expression at 6.25 to 25 uM after 4 hrs by quantitative RT-PCR analysis; format: cell-based
Outline: (§3)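 RNA prepared after 4 h of LPS 1 μg/ml stimulation with or without 6.25–25 μM compound. TNF-α, IL-6 and IL-1β transcripts quantified by qRT-PCR and normalised to β-actin. Three independent experiments.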

[5] = system: Peritoneal macrophage cell; test: Antiinflammatory activity against thioglycolate-stimulated C57BL/6 mouse peritoneal macrophages assessed as inhibition of LPS-induced PGE2 production by EIA; format: functional, cell-based
[6] = system: RAW264.7; test: Inhibition of NF-kappaB activation in LPS-stimulated mouse RAW264.7 cells assessed as blockage of IkappaBalpha degradation pretreated at 6.25 to 25 uM for 1 hr before LPS challenge measured after 15 to 60 mins post challenge by Western blotting; format: cell-based
Outline: (§4)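 Pretreatment 1 h at 6.25, 12.5 or 25 μM, then LPS 1 μg/ml for 15 min or 1 h. Cytosolic extracts immunoblotted for phospho-IκBα and IκBα, with β-actin as loading control. Blots representative of three experiments.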

[7] = system: RAW264.7; test: Inhibition of NF-kappaB in mouse RAW264.7 cells co-transfected with pCOX-2-luc reporter with pRL-TK-luc assessed as inhibition of LPS-induced COX2 expression pretreated for 1 hr before LPS challenge by luciferase assay; format: cell-based
Outline: (§5)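 Cells transiently co-transfected with the piNOS-luc or pCOX-2-luc reporter plus pRL-TK-luc, then pretreated 1 h with 6.25, 12.5 or 25 μM before LPS. Luciferase activity read on a luminometer. Means ± SDs of three independent experiments.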

[8] = system: Peritoneal macrophage cell; test: Antiinflammatory activity against thioglycolate-stimulated C57BL/6 mouse peritoneal macrophages assessed as inhibition of LPS-induced NO production preincubated for 1 hr before LPS challenge measured after 24 hrs by Griess method; format: functional, cell-based
Outline: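 Peritoneal macrophages harvested from thioglycolate-injected C57BL/6 mice. Test agent 6.25, 12.5 or 25 μM added 1 h before LPS 1 μg/ml, with 24 h incubation. NO in the medium measured by Griess assay. Three independent experiments, means ± SDs.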

[9] = system: RAW264.7; test: Cytotoxicity against mouse LPS-stimulated RAW264.7 cells assessed as effect on cell viability up to 50 uM after 24 hrs; format: cell-based; settings: raw264.7, 24 h
Outline: (§6)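 RAW 264.7 viability checked after 24 h exposure to compounds up to 50 µM, with and without LPS.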

[10] = system: RAW264.7; test: Inhibition of NF-kappaB in mouse RAW264.7 cells assessed as inhibition of LPS-induced expression of COX2 preincubated 1 hr before LPS challenge measured after 24 hrs by Western blot analysis; format: cell-based; outline: as §2
[11] = system: RAW264.7; test: Cytotoxicity against mouse RAW264.7 cells assessed as effect on cell viability up to 50 uM after 24 hrs; format: cell-based; settings: raw264.7, 24 h; outline: as §6
[12] = system: RAW264.7; test: Inhibition of NF-kappaB in mouse RAW264.7 cells assessed as suppression of LPS-induced COX2 mRNA level at 6.25 to 25 uM after 4 hrs by quantitative RT-PCR analysis; format: cell-based
Outline: (§7)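 Total RNA taken from cells exposed to LPS 1 μg/ml with or without 6.25, 12.5 or 25 μM compound for 4 h. Steady-state iNOS and COX-2 mRNA measured by qRT-PCR and expressed as a ratio to β-actin. Means ± SDs, n=3 independent experiments. ANOVA with Dunnett's test.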

[13] = system: RAW264.7; test: Antiinflammatory activity against mouse RAW264.7 cells assessed as inhibition of LPS-induced PGE2 production at 25 uM by EIA; format: functional
[14] = system: RAW264.7; test: Antiinflammatory activity against mouse RAW264.7 cells assessed as inhibition of LPS-induced NO production preincubated for 1 hr before LPS challenge measured after 24 hrs by Griess method; format: functional, cell-based
Outline: (§8)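 Pretreatment with test agent for 1 h, then LPS 1 μg/ml for 24 h; nitrite in culture medium measured by Griess assay. IC50 derived; means ± SDs of three independent experiments. L-NIL 10 μM served as reference NO inhibitor.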

[15] = system: RAW264.7; test: Inhibition of NF-kappaB in mouse RAW264.7 cells assessed as suppression of LPS-induced iNOS mRNA level at 6.25 to 25 uM after 4 hrs by quantitative RT-PCR analysis; format: cell-based; outline: as §7
[16] = system: RAW264.7; test: Inhibition of NF-kappaB in mouse RAW264.7 cells assessed as reduction of LPS-induced IL6 mRNA expression at 6.25 to 25 uM after 4 hrs by quantitative RT-PCR analysis; format: cell-based; outline: as §3
[17] = system: RAW264.7; test: Inhibition of NF-kappaB activation in LPS-stimulated mouse RAW264.7 cells assessed as blockage of IkappaBalpha phosphorylation pretreated at 6.25 to 25 uM for 1 hr before LPS challenge measured after 15 to 60 mins post challenge by Western blotting; format: cell-based; outline: as §4
[18] = system: RAW264.7; test: Inhibition of NF-kappaB in mouse RAW264.7 cells assessed as reduction of LPS-induced TNFalpha mRNA expression at 6.25 to 25 uM after 4 hrs by quantitative RT-PCR analysis; format: cell-based; outline: as §3
[19] = system: RAW264.7; test: Cytotoxicity against mouse RAW264.7 cells; format: cell-based
[20] = system: RAW264.7; test: Inhibition of NF-kappaB activation in mouse LPS-stimulated RAW264.7 cells co-transfected with pNF-KappaB-luc reporter and pRL-TK-luc pretreated for 1 hr before LPS challenge measured after 1 hr post challenge by luciferase assay; format: cell-based
Outline: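 Cells co-transfected with pNF-κB-luc and pRL-TK-luc, pretreated 1 h with 6.25, 12.5 or 25 μM, then given LPS 1 μg/ml for another 1 h. Luciferase activity measured by luminometer. Three independent experiments.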

[21] = system: RAW264.7; test: Inhibition of NF-kappaB in mouse RAW264.7 cells co-transfected with piNOS-luc reporter with pRL-TK-luc assessed as inhibition of LPS-induced iNOS expression pretreated for 1 hr before LPS challenge by luciferase assay; format: cell-based; outline: as §5
[22] = system: RAW264.7; test: Inhibition of NF-kappaB in mouse RAW264.7 cells assessed as reduction of LPS-induced TNFalpha release at 6.25 to 25 uM pretreated for 1 hr before LPS challenge and measured after 24 hrs post LPS challenge by EIA; format: cell-based; outline: as §1
[23] = system: RAW264.7; test: Antiinflammatory activity against mouse RAW264.7 cells assessed as inhibition of LPS-induced NO production at 25 uM preincubated for 1 hr before LPS challenge measured after 24 hrs by Griess method; format: functional; outline: as §8
[24] = system: RAW264.7; test: Inhibition of NF-kappaB in mouse RAW264.7 cells assessed as reduction of LPS-induced IL6 release at 6.25 to 25 uM pretreated for 1 hr before LPS challenge and measured after 24 hrs post LPS challenge by EIA; format: cell-based; outline: as §1
[25] = target: Transcription factor p65 (Mus musculus) (UniProt Q04207); test: Inhibition of NF-kappaB p65 subunit nuclear translocation in LPS-induced mouse RAW264.7 cells pretreated for 1 hr before LPS challenge measured after 15 min or 1 hr post challenge by Western blot analysis
[26] = system: RAW264.7; test: Antiinflammatory activity against mouse RAW264.7 cells assessed as inhibition of LPS-induced NO production at <16.73 uM preincubated for 1 hr before LPS challenge measured after 24 hrs by Griess method; format: functional, cell-based

Transcription factor p65 (Mus musculus), sequence (Q04207 whole entry): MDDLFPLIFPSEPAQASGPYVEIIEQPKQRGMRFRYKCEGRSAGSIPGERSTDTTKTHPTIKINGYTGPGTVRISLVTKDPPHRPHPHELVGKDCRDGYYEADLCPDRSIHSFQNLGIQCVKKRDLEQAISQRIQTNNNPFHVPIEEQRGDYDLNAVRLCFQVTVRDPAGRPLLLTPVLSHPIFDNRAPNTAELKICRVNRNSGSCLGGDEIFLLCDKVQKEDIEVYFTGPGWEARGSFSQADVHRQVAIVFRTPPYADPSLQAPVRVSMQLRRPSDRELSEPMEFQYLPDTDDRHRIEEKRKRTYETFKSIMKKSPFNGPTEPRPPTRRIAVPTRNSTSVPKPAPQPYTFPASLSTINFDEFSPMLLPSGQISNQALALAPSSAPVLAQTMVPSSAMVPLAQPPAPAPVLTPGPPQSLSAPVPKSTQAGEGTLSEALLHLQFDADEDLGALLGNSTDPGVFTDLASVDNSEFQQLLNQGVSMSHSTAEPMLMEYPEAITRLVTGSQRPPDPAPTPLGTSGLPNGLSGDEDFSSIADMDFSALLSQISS

IC50 [2]: 11 µM
IC50 [14]: 14.2 µM
inhibition [25]: Dose-dependent effect
SMILES: COc1cc2oc(-c3ccc(Br)cc3)cc(=O)c2c(OC)c1OC
inhibition [1]: Active
inhibition [2]: Dose-dependent effect
inhibition [3]: Dose-dependent effect
inhibition [4]: Active
inhibition [5]: Dose-dependent effect
inhibition [6]: Active
inhibition [7]: Dose-dependent effect
inhibition [8]: Dose-dependent effect
Activity [9]: Non-toxic
inhibition [10]: Dose-dependent effect
Activity [11]: Non-toxic
inhibition [12]: Active
inhibition at 25 µM [13]: 89.6%
inhibition [14]: Dose-dependent effect
inhibition [15]: Active
inhibition [16]: Active
inhibition [17]: Active
inhibition [18]: Active
IC50 [19]: 69.9 µM
inhibition [20]: Dose-dependent effect
inhibition [21]: Dose-dependent effect
inhibition [22]: Active
inhibition at 25 µM [23]: 89.6%
inhibition [24]: Active

SMILES: O=c1cc(-c2ccc([N+](=O)[O-])cc2)oc2cc(O)c(O)c(O)c12
Activity [9]: Non-toxic
Activity [11]: Non-toxic
inhibition at 25 µM [13]: 29.9%
IC50 [19]: > 100 µM
inhibition at 25 µM [23]: 7.65%

SMILES: COc1c(O)cc2oc(-c3ccccc3)cc(=O)c2c1O [OROXYLIN A]
IC50 [19]: 16.7 µM
inhibition at 25 µM [23]: 12.4%
Activity [26]: inactive

SMILES: COc1cc2oc(-c3ccc(N)cc3)cc(=O)c2c(OC)c1OC
Activity [9]: Non-toxic
Activity [11]: Non-toxic
inhibition at 25 µM [13]: 69.5%
IC50 [19]: > 100 µM
inhibition at 25 µM [23]: 23.1%

SMILES: COc1cc2oc(-c3ccc([N+](=O)[O-])cc3)cc(=O)c2c(OC)c1OC
Activity [9]: Non-toxic
Activity [11]: Non-toxic
inhibition at 25 µM [13]: 84.4%
IC50 [19]: > 100 µM
inhibition at 25 µM [23]: 17.4%

SMILES: O=c1cc(-c2ccccc2)oc2cc(O)c(O)c(O)c12 [BAICALEIN]
inhibition at 25 µM [13]: 60.9%
IC50 [19]: > 100 µM
inhibition at 25 µM [23]: 11.1%

SMILES: Nc1ccc(-c2cc(=O)c3c(O)c(O)c(O)cc3o2)cc1
Activity [9]: Non-toxic
Activity [11]: Non-toxic
inhibition at 25 µM [13]: 83.1%
IC50 [19]: 94.1 µM
inhibition at 25 µM [23]: 6.98%

SMILES: O=c1cc(-c2ccc(Br)cc2)oc2cc(O)c(O)c(O)c12
Activity [9]: Non-toxic
Activity [11]: Non-toxic
inhibition at 25 µM [13]: 29.9%
IC50 [19]: 57.1 µM
inhibition at 25 µM [23]: 27%

SMILES: COc1cc2oc(-c3ccccc3)cc(=O)c2c(OC)c1OC [BAICALEIN TRIMETHYL ETHER]
Activity [9]: Non-toxic
Activity [11]: Non-toxic
inhibition at 25 µM [13]: 42.2%
IC50 [19]: > 100 µM
inhibition at 25 µM [23]: 12.1%
